# Published values from different studies.
# Target: Protein-tyrosine kinase 2-beta (PTK2B, Homo sapiens, UniProt Q14289)
Structure (SMILES),test,setting,quantity,result
O=c1nc(-c2ccccn2)sc2ccccc12,"cell-free assay, competition with immobilised ligand",1 µM,remaining binding,100%
CCCOc1ccc(OC)c(F)c1C(=O)c1ccc(C(=O)N[C@@H]2CNC[C@H]2NC(=O)c2ccc3[nH]ncc3c2)cc1,"enzyme activity, inhibitor",10 µM,remaining activity,77%
Cc1nc(C2CCN(C(=O)c3ccc(OC(F)(F)F)cc3N)CC2)c2ncc(N3CCN(C)CC3)cc2n1,"cell-free assay, competition with immobilised ligand",1 µM,remaining binding,100%
O=C1Nc2ccc(Cl)cc2C1=Cc1cc(Cl)c(O)c(Cl)c1,cell-free assay,0.5 µM,remaining signal,96.7%
COc1cc(Cl)c(C(=O)N[C@@H](CN[C@H]2CC[C@@H](N)CC2)Cc2ccc(C#N)cc2)cc1-c1ccc(CN[C@H](C)c2ccc(C)cc2)o1,"enzyme activity, inhibitor",1 µM,remaining activity,101%
O=C1NC(=O)c2cc(Nc3ccc(F)cc3)c(Nc3ccc(F)cc3)cc21,cell-free assay,0.5 µM,remaining signal,111%
COc1cc2ncnc(Nc3ccc(Oc4ccccc4)c(C)c3C)c2cc1OC,"enzyme activity, inhibitor",1 µM,inhibition,1%
CC(C)(C)c1nc(-c2cccc(NS(=O)(=O)c3c(F)cccc3F)c2F)c(-c2ccnc(N)n2)s1,"enzyme activity, inhibitor, radiometric",1 µM,remaining activity,109%
CNC(=O)c1cc2c(Oc3ccc(NC(=O)C4(C(=O)Nc5ccc(F)cc5)CC4)cc3)ccnc2cc1OC,"enzyme activity, inhibitor, radiometric",1 µM,inhibition,79%
CN([C@@H]1CCc2c(CC(=O)O)c3cc(S(C)(=O)=O)ccc3n2C1)S(=O)(=O)c1ccc(F)cc1,"cell-free assay, competition with immobilised ligand",1 µM,remaining binding,100%
CC(C)(O)[C@H]1CC[C@H](Nc2ccc3ncc(-c4cccc(C(F)(F)F)c4)n3n2)CC1,"enzyme activity, inhibitor",1 µM,remaining activity,94.4%
CCN(CC)CCNC(=O)c1c(C)[nH]c(/C=C2\C(=O)Nc3ccc(F)cc32)c1C,"enzyme activity, inhibitor",1 µM,remaining activity,30%
FC(F)(F)c1ccc2c(c1)nc(-c1cccnc1)n2C1CC1,"cell-free assay, competition with immobilised ligand",1 µM,remaining binding,100%
CCN(CC)CCNC(=O)c1c(C)[nH]c(/C=C2\C(=O)Nc3ccc(F)cc32)c1C,"enzyme activity, inhibitor",10 µM,inhibition,97%
Cc1[nH]c(/C=C2\C(=O)Nc3ccc(F)cc32)c(C)c1C(=O)N[C@H]1CCN(C(=O)N(C)C)C1,"enzyme activity, inhibitor",0.1 µM,remaining activity,109%
Cc1cc(NC(=O)c2cccc3cc(-c4cccc5[nH]nc(N)c45)ccc23)ccc1F,"enzyme activity, inhibitor",0.1 µM,activity vs control,113%
Cc1ccc(Nc2nccc(N(C)c3ccc4c(C)n(C)nc4c3)n2)cc1S(N)(=O)=O,"enzyme activity, inhibitor",10 µM,inhibition,81%
O=C(N1CCS(=O)(=O)CC1)N1C[C@H](c2ccc(OC(F)(F)F)cc2)C[C@H](c2nc(C3CC3)no2)C1,"cell-free assay, competition with immobilised ligand",1 µM,remaining binding,99%
CNC(=O)c1cc(Oc2ccc(NC(=O)Nc3ccc(Cl)c(C(F)(F)F)c3)cc2)ccn1,"enzyme activity, inhibitor",10 µM,inhibition,28%
Cc1sc(C(=O)NC2COC2)cc1-n1cc(NC(=O)Nc2c(F)cccc2Cl)cn1,"enzyme activity, inhibitor",10 µM,remaining activity,104%
Nc1nc(Nc2ccc(S(N)(=O)=O)cc2)nn1C(=O)c1c(F)cccc1F,cell-free assay,0.5 µM,remaining signal,79.7%
Cc1cnc(NC2CCOCC2)nc1-n1cnc(C(=O)NC(CN)c2cc(F)cc(Cl)c2)c1 (stereo not shown),"enzyme activity, inhibitor, radiometric",1 µM,remaining activity,99%
Cc1c(NC(=O)c2cc(C(N)=O)nc3cc(F)ccc23)c(C(F)(F)F)nn1Cc1ccc(C(C)(C)C)cc1,"cell-free assay, competition with immobilised ligand",1 µM,remaining binding,92%
O=C(Nc1cnn(-c2csc(C(=O)NC3COC3)c2)c1)Nc1ccccc1Cl,"enzyme activity, inhibitor",5 µM,remaining activity,93.5%
CN(c1ccnc(CNc2nc(Nc3ccc4c(c3)CC(=O)N4)ncc2C(F)(F)F)n1)S(C)(=O)=O,"cell-free assay, competition with immobilised ligand",1 µM,remaining binding,59%
N#CCCc1ccc2c(c1)-c1[nH]c3ccc([N+](=O)[O-])cc3c1CC(=O)N2,cell-free assay,0.5 µM,remaining signal,62.9%
O=C(Nc1ccc(Oc2ccc(F)cc2)cc1)N1CCc2ncccc2[C@H]1c1ccc(F)cc1,"cell-free assay, competition with immobilised ligand",1 µM,remaining binding,89%
CCCS(=O)(=O)Nc1ccc(F)c(C(=O)c2c[nH]c3ncc(-c4ccc(Cl)cc4)cc23)c1F,"enzyme activity, inhibitor",1 µM,inhibition,< 10%
